# Reference: ChEMBL document CHEMBL1123397, “Antiarrhythmic activity of 17 beta-aminoestratrienes. Comparison of 3-ols and 3-acetates with the corresponding 3-(3-amino-2-hydroxypropyl) ethers” (1986)
# Activity calls are given as the source filed them. No cut-off for these calls is given here.
# How the values were obtained:
# Cavia porcellus [1] = species on record: Cavia porcellus; experiment: Concentration required to reduce maximum following frequencu (MFF) of isolated guinea pig atria by 25%; assay type: functional
# Summary of the method: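 Guinea pig left atria in an organ bath of Krebs solution at 35 °C, gassed with carbogen, electrically driven, isometric contractions recorded. Drugs added cumulatively; maximum following frequency determined 6 min after each concentration. Concentration reducing MFF by 25% (EC25) calculated from six preparations.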
# Mus musculus [2] = species on record: Mus musculus; experiment: ED 50 value against aconitine-induced arrhythmias in mice; assay type: functional
# Summary of the method: (§1)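 Anaesthetised mice were given test compound intraperitoneally, then aconitine intravenously to induce arrhythmia. At least three doses were tested in separate groups (n = 6-10). ED50 is the dose raising the arrhythmogenic aconitine dose 50% above the control requirement.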
# Rattus norvegicus [3] = experiment: Compound that antagonized arrhythmias evoked by coronary artery ligation in the rat was measured at 0.05 mg/kg dose; assay type: functional
# Summary of the method: (§2)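 Male Wistar rats, anaesthetised and artificially ventilated, with left thoracotomy; silk suture under main left coronary artery. After stabilization, test drug or vehicle i.v.; 14 min later isoprenaline 10 μg/kg; 1 min after that the ligature was tightened and VF incidence recorded over 30 min. Carotid pressure and lead II ECG monitored continuously. 7-12 animals per group.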
# Rattus norvegicus [4] = experiment: Effect on heart rate after isoprenaline induced tachycardia in the anesthetized rat at 1 mg/kg dose; assay type: functional
# Summary of the method: (§3)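 Same ligation protocol in anaesthetised male Wistar rats. Heart rate was taken from the lead II ECG at three points: just before i.v. drug or vehicle, 14 min after it (just before isoprenaline 10 μg/kg), and 1 min after isoprenaline. Pre vs post rates and isoprenaline responses vs controls were compared by Student's t test. Mean ± SEM of 7-12 observations.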
# Rattus norvegicus [5] = experiment: Effect on heart rate before isoprenaline induced tachycardia in the anesthetized rat at 1 mg/kg dose; assay type: functional; summary of the method: as §3
# Rattus norvegicus [6] = experiment: Effect on heart rate on 1 min post isoprenaline induced tachycardia in the anesthetized rat at 1 mg/kg dose.; assay type: functional
# Summary of the method: (§4)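 Test drug or vehicle was given i.v., and isoprenaline (10 µg/kg) 14 min later. Heart rate was read from the lead II ECG just before drug, at 14 min (pre-isoprenaline) and 1 min after isoprenaline. Compared by Student's t test; 7–12 animals per group; mean ± SEM.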
# Rattus norvegicus [7] = experiment: Mean change in heart rate recorded 14 min after the administration of compound.; assay type: functional; summary of the method: as §4
# Rattus norvegicus [8] = species on record: Rattus norvegicus; experiment: Maximum increase in heart rate evoked by isoprenaline.; assay type: functional; summary of the method: as §4
# Mus musculus [9] = species on record: Mus musculus; experiment: ED 50 value against aconitine-induced arrhythmias in mice; IA is Inactive; assay type: functional, organism-based; summary of the method: as §1
# Rattus norvegicus [10] = experiment: Effective dose that antagonized arrhythmias evoked by coronary artery ligation in the rat was measured at 2.0 mg/kg dose; assay type: functional
# Rattus norvegicus [11] = experiment: Effect on heart rate after isoprenaline induced tachycardia in the anesthetized rat at 2 mg/kg dose; assay type: functional; summary of the method: as §3
# Rattus norvegicus [12] = experiment: Effect on heart rate before isoprenaline induced tachycardia in the anesthetized rat at 2 mg/kg dose; assay type: functional; summary of the method: as §4
# Rattus norvegicus [13] = experiment: Effect on heart rate on 1 min post isoprenaline induced tachycardia in the anesthetized rat at 2.0 mg/kg dose.; assay type: functional; summary of the method: as §4
# Rattus norvegicus [14] = experiment: Antagonism of Ventricular Fibrilloflutter (VF) evoked by coronary artery ligation in the rat measured at 2 mg/kg dose; assay type: functional, Heart; summary of the method: as §2
# Cavia porcellus [15] = species on record: Cavia porcellus; experiment: Compound was tested for antiarrhythmic activity expressed as action potential height (AP) in guinea pig atria at 2(ug/mL) concentration; assay type: functional, Heart
# Summary of the method: (§5)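 Guinea pig left atria pinned in a recording chamber, superfused with carbogen-gassed Krebs solution at 35 ± 0.5 °C and electrically stimulated. Transmembrane action potentials were recorded with conventional microelectrodes, giving RMP, AP height, APD50, APD90 and maximum rate of depolarization. Values are mean ± SEM from n cells across five preparations.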
# Cavia porcellus [16] = species on record: Cavia porcellus; experiment: Compound was tested for antiarrhythmic activity (time taken to reach 50% repolarization) in guinea pig atria at 2(ug/mL) concentration; assay type: functional, Heart; summary of the method: as §5
# Cavia porcellus [17] = species on record: Cavia porcellus; experiment: Compound was tested for antiarrhythmic activity (time taken to reach 50% repolarization) in guinea pig atria at 4(ug/mL) concentration; assay type: functional, Heart; summary of the method: as §5
# Cavia porcellus [18] = species on record: Cavia porcellus; experiment: Compound was tested for antiarrhythmic activity (time taken to reach 50% repolarization) in guinea pig atria at 8(ug/mL) concentration; assay type: functional, Heart; summary of the method: as §5
# Cavia porcellus [19] = species on record: Cavia porcellus; experiment: Compound was tested for antiarrhythmic activity (time taken to reach 90% repolarization) in guinea pig atria at 2(ug/mL) concentration; assay type: functional, Heart; summary of the method: as §5
# Cavia porcellus [20] = species on record: Cavia porcellus; experiment: Compound was tested for antiarrhythmic activity (time taken to reach 90% repolarization) in guinea pig atria at 4(ug/mL) concentration; assay type: functional, Heart; summary of the method: as §5
# Cavia porcellus [21] = species on record: Cavia porcellus; experiment: Compound was tested for antiarrhythmic activity (time taken to reach 90% repolarization) in guinea pig atria at 8(ug/mL) concentration; assay type: functional, Heart; summary of the method: as §5
# Cavia porcellus [22] = species on record: Cavia porcellus; experiment: Compound was tested for antiarrhythmic activity expressed as action potential height (AP) in guinea pig atria at 4(ug/mL) concentration; assay type: functional, Heart; summary of the method: as §5
# Cavia porcellus [23] = species on record: Cavia porcellus; experiment: Compound was tested for antiarrhythmic activity expressed as action potential height (AP) in guinea pig atria at 8(ug/mL) concentration; assay type: functional, Heart; summary of the method: as §5
# Cavia porcellus [24] = species on record: Cavia porcellus; experiment: Compound was tested for antiarrhythmic activity (maximum rate of phase 0 depolarization- MRD) in guinea pig atria at 2(ug/mL) concentration; assay type: functional, Heart; summary of the method: as §5
# Cavia porcellus [25] = species on record: Cavia porcellus; experiment: Compound was tested for antiarrhythmic activity (maximum rate of phase 0 depolarization- MRD) in guinea pig atria at 4(ug/mL) concentration; assay type: functional, Heart; summary of the method: as §5
# Cavia porcellus [26] = species on record: Cavia porcellus; experiment: Compound was tested for antiarrhythmic activity (maximum rate of phase 0 depolarization- MRD) in guinea pig atria at 8(ug/mL) concentration; assay type: functional, Heart; summary of the method: as §5
# Cavia porcellus [27] = species on record: Cavia porcellus; experiment: Compound was tested for antiarrhythmic activity expressed as resting membrane potential (RMP) in guinea pig atria at 2 ug/mL concentration; assay type: functional; conditions: Heart; summary of the method: as §5
# Cavia porcellus [28] = species on record: Cavia porcellus; experiment: Compound was tested for antiarrhythmic activity expressed as resting membrane potential (RMP) in guinea pig atria at 4 ug/mL concentration; assay type: functional; conditions: Heart; summary of the method: as §5
# Cavia porcellus [29] = species on record: Cavia porcellus; experiment: Compound was tested for antiarrhythmic activity expressed as resting membrane potential (RMP) in guinea pig atria at 8 ug/mL concentration; assay type: functional; conditions: Heart; summary of the method: as §5
# Rattus norvegicus [30] = experiment: Compound that antagonized arrhythmias evoked by coronary artery ligation in the rat was measured at 1.0 mg/kg dose; assay type: functional; summary of the method: as §2
# Rattus norvegicus [31] = species on record: Rattus norvegicus; experiment: Maximum increase in heart rate evoked by isoprenaline; assay type: functional; summary of the method: as §4
# Rattus norvegicus [32] = experiment: Effect of teh compound on heart rate on 1 min post isoprenaline induced tachycardia in the anesthetized rat at 2.0 mg/kg dose.; assay type: functional; summary of the method: as §3
# Rattus norvegicus [33] = experiment: Compound was tested for antagonism of Ventricular Fibrilloflutter (VF) evoked by coronary artery ligation in the rat measured at 1 mg/kg dose; assay type: functional, Heart; summary of the method: as §2
# Rattus norvegicus [34] = experiment: Effect on heart rate on 1 min post isoprenaline induced tachycardia in the anesthetized rat at 1.0 mg/kg dose.; assay type: functional; summary of the method: as §4
# Rattus norvegicus [35] = experiment: Effective dose that antagonized arrhythmias evoked by coronary artery ligation in the rat was measured at 0.01 mg/kg dose; assay type: functional
# Rattus norvegicus [36] = experiment: Compound was tested for antagonism of Ventricular Fibrilloflutter (VF) evoked by coronary artery ligation in the rat measured at 0.01 mg/kg dose; assay type: functional, Heart; conditions: dose 0.1 mg/kg; in the assay text read “0.1 mg/kg” for “0.01 mg/kg”; summary of the method: as §2
# Rattus norvegicus [37] = experiment: Compound was tested for antagonism of Ventricular Fibrilloflutter (VF) evoked by coronary artery ligation in the rat measured at 0.05 mg/kg dose; assay type: functional, Heart; summary of the method: as §2
smiles,measurement,setting,value
CCCNCC(O)COc1ccccc1C(=O)CCc1ccccc1 (stereo unspecified) [PROPAFENONE],EC25,Cavia porcellus [1],1.85 µg/mL
same,ED50,Mus musculus [2],24.3 mg/kg
same,ED50,Rattus norvegicus [3],0.7 mg/kg
same,Heart rate,Rattus norvegicus [4],391 beats min-1
same,Heart rate,Rattus norvegicus [5],443 beats min-1
same,Heart rate,Rattus norvegicus [6],445 beats min-1
same,Change,Rattus norvegicus [7],-11.7%
same,Increase,Rattus norvegicus [8],13.8%
CNC1CC[C@H]2[C@@H]3CCc4cc(OCC(O)CNC(C)(C)C)ccc4[C@H]3CC[C@]12C (stereo partly specified),EC25,Cavia porcellus [1],25.8 µg/mL
same,ED50,Mus musculus [9],inactive
same,ED50 at 2 mg/kg,Rattus norvegicus [10],< 2 mg/kg
same,Heart rate,Rattus norvegicus [11],335 beats min-1
same,Heart rate,Rattus norvegicus [12],387 beats min-1
same,Heart rate,Rattus norvegicus [13],335 beats min-1
same,VF,Rattus norvegicus [14],0%
same,Change,Rattus norvegicus [7],-13.4%
same,Increase,Rattus norvegicus [8],0%
CNC1[C@H](O)C[C@H]2[C@@H]3CCc4cc(OCC(O)CNC(C)C)ccc4[C@H]3CC[C@]12C (stereo partly specified),EC25,Cavia porcellus [1],21 µg/mL
same,ED50,Mus musculus [9],inactive
CC(C)NCC(O)COc1ccc2c(c1)CC[C@@H]1[C@@H]2CC[C@]2(C)C(N(C)C)[C@H](O)C[C@@H]12 (stereo partly specified),AP,Cavia porcellus [15],83.8 mV
same,APD50,Cavia porcellus [16],26 ms
same,APD50,Cavia porcellus [17],20.7 ms
same,APD50,Cavia porcellus [18],19.5 ms
same,APD90,Cavia porcellus [19],69.8 ms
same,APD90,Cavia porcellus [20],64.8 ms
same,APD90,Cavia porcellus [21],64.9 ms
same,AP,Cavia porcellus [22],81.6 mV
same,AP,Cavia porcellus [23],79.5 mV
same,MRD,Cavia porcellus [24],139.5 V s-1
same,MRD,Cavia porcellus [25],124 V s-1
same,MRD,Cavia porcellus [26],139.3 V s-1
same,RMP,Cavia porcellus [27],71 mV
same,RMP,Cavia porcellus [28],70.4 mV
same,RMP,Cavia porcellus [29],69.1 mV
same,EC25,Cavia porcellus [1],13.7 µg/mL
same,ED50,Mus musculus [9],inactive
same,ED50 at 1 mg/kg,Rattus norvegicus [30],< 1 mg/kg
same,Increase,Rattus norvegicus [31],0%
same,Heart rate,Rattus norvegicus [32],366 beats min-1
same,Heart rate,Rattus norvegicus [11],366 beats min-1
same,Heart rate,Rattus norvegicus [12],394 beats min-1
same,VF,Rattus norvegicus [33],13%
same,Change,Rattus norvegicus [7],-7.1%
CC(C)NCC(O)COc1ccc2c(c1)CC[C@@H]1[C@@H]2CC[C@]2(C)C(N(C)C)CC[C@@H]12 (stereo partly specified),EC25,Cavia porcellus [1],16.1 µg/mL
same,ED50,Mus musculus [9],inactive
same,ED50 at 2 mg/kg,Rattus norvegicus [10],< 1 mg/kg
same,Heart rate,Rattus norvegicus [4],387 beats min-1
same,Heart rate,Rattus norvegicus [5],405 beats min-1
same,Heart rate,Rattus norvegicus [34],393 beats min-1
same,VF,Rattus norvegicus [33],29%
same,VF,Rattus norvegicus [14],14%
same,Change,Rattus norvegicus [7],-4.4%
same,Increase,Rattus norvegicus [8],1.6%
CNC1CC[C@H]2[C@@H]3CCc4cc(O)ccc4[C@H]3CC[C@]12C (stereo partly specified),EC25,Cavia porcellus [1],2.09 µg/mL
same,ED50,Mus musculus [2],8.2 mg/kg
CN(C)C1CC[C@H]2[C@@H]3CCc4cc(OCC(O)CNC(C)(C)C)ccc4[C@H]3CC[C@]12C (stereo partly specified),EC25,Cavia porcellus [1],24.1 µg/mL
same,ED50,Mus musculus [9],inactive
same,ED50,Rattus norvegicus [35],0.05 mg/kg
same,VF,Rattus norvegicus [36],25%
same,VF,Rattus norvegicus [37],38%
same,Heart rate,Rattus norvegicus [4],363 beats min-1
same,Heart rate,Rattus norvegicus [5],390 beats min-1
same,Heart rate,Rattus norvegicus [34],376 beats min-1
same,VF,Rattus norvegicus [33],0%
same,Change,Rattus norvegicus [7],-6.9%
same,Increase,Rattus norvegicus [8],3.4%
